From ChEMBL document CHEMBL3085686, “New 7-methylguanine derivatives targeting the influenza polymerase PB2 cap-binding domain” (J Med Chem, 2013)

How the values were obtained:
[1] = Inhibition of influenza A virus biotinylated GST-His-tagged H3N2 RNA polymerase PB2 cap-binding domain interaction with EDA-m7GpppA by AlphaScreen assay
[2] = Inhibition of influenza A virus His-tagged H3N2 RNA polymerase PB2 cap-binding domain interaction with EDA-m7GpppA by AlphaScreen assay
How it was run: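 His-tagged H3N2 PB2 cap-binding domain binding a biotinylated cap analogue (Biotin-EDA-m7GpppA), read by AlphaScreen with Ni(II)-chelate beads at 7.5 µg/ml each. Compound was 11-point 1:1 serially diluted from 200 µM. Incubation at room temperature in subdued light. IC50 reported.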

Influenza A virus [3] = assay: Antiviral activity against Influenza A virus (A/Aichi/2/68(H3N2)) VR-547 infected in MDCK cells assessed as reduction in virus-induced cytopathic effect at 50 uM after 48 hrs by CellTiter-Glo assay; assay type: functional, Influenza A virus (A/Aichi/2/1968(H3N2)); design: scale not given: the % may be the effect or the level left
Influenza A virus [4] = assay: Binding affinity to influenza A virus H5N1 RNA polymerase PB2 cap-binding domain at 10 uM by biacore-based SPR analysis
How it was run: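 Purified H5N1 PB2 cap-binding domain amine-coupled to a CM7 chip at 30 µg/ml in 10 mM phosphate pH 6.5 with 5 mM m7GTP, giving about 7000 RU. Compound injected at 10 µM final (0.5% DMSO) in Tris/EDTA/NaCl/P20/1 mM DTT running buffer at 10 µL/min. Sensorgrams were double-referenced and DMSO-corrected.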

[5] = Binding affinity to influenza A virus H5N1 RNA polymerase PB2 cap-binding domain by biacore-based SPR analysis
How it was run: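 H5N1 PB2-CBD was immobilised by amine coupling (30 µg/ml, with 5 mM m7GTP, pH 6.5; about 7000 RU). Analyte was run over 200 µM to 1 nM in Tris/EDTA/NaCl/P20/DTT buffer with 0.5% DMSO. Data were double-referenced and DMSO-corrected. KD came from a linear curve fit.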

[6] = Inhibition of influenza A virus RNA polymerase PB2 domain-mediated cap binding

| Structure (SMILES) | IC50 [1] | IC50 [2] | Activity (Influenza A virus [3]) | RU (Influenza A virus [4]) | Kd [5] | IC50 [6] |
| --- | --- | --- | --- | --- | --- | --- |
| COc1ccc(-n2c[n+](C)c3c([O-])nc(N)nc32)cc1OC | ≥ 200 µM | 50 µM | – | – | – | – |
| C[n+]1cn(CC(=O)N[C@H](Cc2ccccc2)C(=O)O)c2nc(N)nc([O-])c21 | ≥ 200 µM | 65 µM | – | – | – | – |
| C[n+]1cn(CC(=O)O)c2nc(N)nc([O-])c21 | ≥ 200 µM | ≥ 200 µM | – | – | – | – |
| C[n+]1cn(CC(=O)N[C@@H](Cc2ccccc2)C(=O)O)c2nc(N)nc([O-])c21 | ≥ 200 µM | 88 µM | – | – | – | – |
| C[n+]1cn(CC(=O)c2ccc3ccccc3c2)c2nc(N)nc([O-])c21 | ≥ 200 µM | 7.6 µM | -3.2% | – | – | – |
| C[n+]1cn(CCCCC(=O)O)c2nc(N)nc([O-])c21 | ≥ 200 µM | ≥ 200 µM | – | – | – | – |
| C[n+]1cn(CC(=O)O)c2nc(NCC(=O)O)nc([O-])c21 | ≥ 200 µM | 44 µM | – | – | – | – |
| C[n+]1cn(CC(=O)Nc2cc(C(=O)O)cc(C(=O)O)c2)c2nc(N)nc([O-])c21 | ≥ 200 µM | ≥ 200 µM | – | – | – | – |
| C[n+]1cn(CC(=O)N[C@@H](CCC(=O)O)C(=O)O)c2nc(N)nc([O-])c21 | ≥ 200 µM | 45 µM | -1.8% | 13.8 | – | – |
| C[n+]1cn(CCCCCC(=O)O)c2nc(N)nc([O-])c21 | ≥ 200 µM | ≥ 200 µM | – | – | – | – |
| CC[n+]1cn(CC(=O)c2ccc(O)c(C(N)=O)c2)c2nc(N)nc([O-])c21 | ≥ 200 µM | 3.6 µM | 0.3% | – | – | – |
| C[n+]1cn(CCCC(=O)O)c2nc(NCCCC(=O)O)nc([O-])c21 | ≥ 200 µM | 141 µM | – | – | – | – |
| C[n+]1cn(CC(=O)N[C@H](Cc2ccccc2)C(=O)O)c2nc(NCCCCC(=O)O)nc([O-])c21 | ≥ 200 µM | 53 µM | – | – | – | – |
| C[n+]1cn(CC(=O)N[C@@H](CC(=O)O)C(=O)O)c2nc(N)nc([O-])c21 | 124 µM | 33 µM | – | – | – | – |
| C[n+]1cn(CC(=O)c2ccccc2)c2nc(N)nc([O-])c21 | ≥ 200 µM | 13.7 µM | -2.3% | – | – | – |
| CC(=O)Nc1nc([O-])c2c(n1)n(CC(=O)c1ccc(O)c(C(N)=O)c1)c[n+]2C | ≥ 200 µM | 129 µM | – | – | – | – |
| C[n+]1cn(CC(=O)c2ccc3c(c2)NC(=O)CO3)c2nc(N)nc([O-])c21 | ≥ 200 µM | 23 µM | – | – | – | – |
| C[n+]1cn(CC(=O)c2ccc(O)c(C(=O)O)c2)c2nc(N)nc([O-])c21 | 2.2 µM | 0.6 µM | – | – | – | – |
| C[n+]1cn(C(C(=O)c2ccccc2)c2ccccc2)c2nc(N)nc([O-])c21 (stereo not given) | ≥ 200 µM | 42 µM | – | – | – | – |

| Structure (SMILES) | IC50 [1] | IC50 [2] | Activity (Influenza A virus [3]) | RU (Influenza A virus [4]) | Kd [5] | IC50 [6] |
| --- | --- | --- | --- | --- | --- | --- |
| C[n+]1cn(CC(=O)c2ccc(O)c(C(N)=O)c2)c2nc(N)nc([O-])c21 | ≥ 200 µM | 7.5 µM | -0.2% | 85.8 | 13 µM | – |
| C[n+]1cn(-c2ccc(C(=O)O)cc2)c2nc(N)nc([O-])c21 | ≥ 200 µM | 181 µM | – | – | – | – |
| C=CC[n+]1cn(CC(=O)c2ccc(O)c(C(N)=O)c2)c2nc(N)nc([O-])c21 | ≥ 200 µM | 60 µM | 0% | – | – | – |
| Nc1nc2c(c(=O)[nH]1)[n+](Cc1ccccc1)cn2CCCCO | ≥ 200 µM | ≥ 200 µM | – | – | – | 45 µM |
| C[n+]1cn(-c2cccc(C(=O)O)c2)c2nc(N)nc([O-])c21 | ≥ 200 µM | 44 µM | – | – | – | – |
| C[n+]1cn(CC(=O)N[C@@H](Cc2ccc(O)cc2)C(=O)O)c2nc(N)nc([O-])c21 | ≥ 200 µM | 80 µM | – | – | – | – |
| C[n+]1cn(CC(=O)N[C@H](CC(=O)O)C(=O)O)c2nc(N)nc([O-])c21 | ≥ 200 µM | 91 µM | – | – | – | – |
| C[n+]1cn(-c2ccccc2)c2nc(N)nc([O-])c21 | ≥ 200 µM | 140 µM | – | – | – | – |
| NC(=O)c1cc(C(=O)Cn2c[n+](Cc3ccccc3)c3c([O-])nc(N)nc32)ccc1O | ≥ 200 µM | 195 µM | – | – | – | – |
| C[n+]1cn(CCCCC(=O)O)c2nc(NCCCCC(=O)O)nc([O-])c21 | ≥ 200 µM | 5.3 µM | -3.3% | 17.5 | – | – |
| Nc1nc2c(ncn2CC(=O)c2ccc(O)c(C(=O)O)c2)c(=O)[nH]1 | 4.8 µM | 5.6 µM | 1.1% | 22.6 | – | – |
| CC(=O)Nc1nc([O-])c2c(n1)n(CC(=O)O)c[n+]2C | ≥ 200 µM | ≥ 200 µM | – | – | – | – |
| CC(C(=O)c1ccccc1)n1c[n+](C)c2c([O-])nc(N)nc21 (stereo not given) | ≥ 200 µM | 65 µM | – | – | – | – |
| NC(=O)c1cc(C(=O)Cn2cnc3c(=O)[nH]c(N)nc32)ccc1O | 141 µM | 49 µM | -0.5% | 20.4 | – | – |
| C[n+]1cn(CC(=O)NCC(=O)O)c2nc(N)nc([O-])c21 | ≥ 200 µM | ≥ 200 µM | – | – | – | – |
| C[n+]1cn(CC(=O)O)c2nc(NCCCCC(=O)O)nc([O-])c21 | ≥ 200 µM | 95 µM | – | – | – | – |
| C[n+]1cn(CCCC(=O)O)c2nc(N)nc([O-])c21 | ≥ 200 µM | ≥ 200 µM | – | – | – | – |
| C[n+]1cn(CCC(=O)O)c2nc(N)nc([O-])c21 | ≥ 200 µM | ≥ 200 µM | – | – | – | – |
